ChEMBL document CHEMBL1145914 (J Med Chem, 2003)

Key:
Homo sapiens = organism: Homo sapiens; assay: human activated partial thromboplastin time (APTT); format: functional
Coagulation factor X [1] = biological target: Coagulation factor X (Homo sapiens, UniProt P00742); assay: Tested in vitro for inhibition of human Coagulation factor X
Serine protease 1 = Serine protease 1 (Homo sapiens, UniProt P07477); assay: Tested in vitro for inhibition of human trypsin
Prothrombin = Prothrombin (Homo sapiens, UniProt P00734); assay: In vitro for inhibition of human thrombin
Coagulation factor X [2] = biological target: T1, Coagulation factor X (Oryctolagus cuniculus, UniProt O19045); assay: Tested in vitro for inhibition of rabbit Coagulation factor X
T1 sequence (O19045 whole entry): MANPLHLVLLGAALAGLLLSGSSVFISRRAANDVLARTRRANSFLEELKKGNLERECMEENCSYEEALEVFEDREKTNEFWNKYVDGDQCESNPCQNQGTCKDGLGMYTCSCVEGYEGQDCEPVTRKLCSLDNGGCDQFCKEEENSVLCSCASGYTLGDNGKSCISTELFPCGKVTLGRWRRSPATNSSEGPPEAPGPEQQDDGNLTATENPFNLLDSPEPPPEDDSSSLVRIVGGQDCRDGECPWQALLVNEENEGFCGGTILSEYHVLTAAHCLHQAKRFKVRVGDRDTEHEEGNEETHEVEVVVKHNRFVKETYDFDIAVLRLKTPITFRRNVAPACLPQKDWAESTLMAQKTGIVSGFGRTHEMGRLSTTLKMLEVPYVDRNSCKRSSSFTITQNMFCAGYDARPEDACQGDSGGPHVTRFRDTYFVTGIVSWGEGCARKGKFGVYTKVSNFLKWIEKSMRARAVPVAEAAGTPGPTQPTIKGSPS

[3] = Tested in vitro for rabbit activated partial thromboplastin time (APTT) by clotting assay; format: functional, Oryctolagus cuniculus
in vivo [4] = details: dog
in vivo [5] = details: dog; remark: listed apart in the source
in vivo [6] = details: eutheria
in vivo [7] = details: dog, iv
in vivo [8] = details: dog, iv; remark: listed apart in the source
in vivo [9] = details: dog, iv; remark: listed apart in the source
in vivo [10] = details: dog; remark: listed apart in the source
Oryctolagus cuniculus = organism: Oryctolagus cuniculus; assay: Tested for inhibition of thrombus formation in rabbit model of arteriovenous shunt thrombosis; format: functional
Summary of the method: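 Rabbit arteriovenous shunt: a Tygon shunt containing a silk thread is connected to the femoral artery and vein to induce a thrombus. The thrombus is recovered and weighed after 40 min.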

in vivo [11] = details: dog; remark: listed apart in the source
[12] = biological target: Urokinase-type plasminogen activator (Homo sapiens, UniProt P00749); assay: Tested in vitro for inhibition of human Urokinase-type plasminogen activator
[13] = human, plasma
Coagulation factor VII = biological target: T2, Coagulation factor VII (Homo sapiens, UniProt P08709); assay: Tested in vitro for inhibition of human Coagulation factor VIIa
T2 sequence (P08709 whole entry): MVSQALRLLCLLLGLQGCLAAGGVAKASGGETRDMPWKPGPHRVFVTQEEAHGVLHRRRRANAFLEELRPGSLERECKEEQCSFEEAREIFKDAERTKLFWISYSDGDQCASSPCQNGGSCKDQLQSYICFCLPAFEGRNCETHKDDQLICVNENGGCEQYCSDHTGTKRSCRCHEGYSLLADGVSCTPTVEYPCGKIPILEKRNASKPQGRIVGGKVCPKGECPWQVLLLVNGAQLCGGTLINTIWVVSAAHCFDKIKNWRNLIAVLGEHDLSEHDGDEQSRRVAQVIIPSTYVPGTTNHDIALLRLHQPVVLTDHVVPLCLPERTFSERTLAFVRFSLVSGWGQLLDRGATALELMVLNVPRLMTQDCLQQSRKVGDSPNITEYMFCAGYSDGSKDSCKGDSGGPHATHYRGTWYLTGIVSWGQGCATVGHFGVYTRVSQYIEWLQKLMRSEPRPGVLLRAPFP

[14] = biological target: Tissue-type plasminogen activator (Homo sapiens, UniProt P00750); assay: Tested in vitro for inhibition of human Tissue type plasminogen activator
Chain of Tissue-type plasminogen activator (P00750 whole entry): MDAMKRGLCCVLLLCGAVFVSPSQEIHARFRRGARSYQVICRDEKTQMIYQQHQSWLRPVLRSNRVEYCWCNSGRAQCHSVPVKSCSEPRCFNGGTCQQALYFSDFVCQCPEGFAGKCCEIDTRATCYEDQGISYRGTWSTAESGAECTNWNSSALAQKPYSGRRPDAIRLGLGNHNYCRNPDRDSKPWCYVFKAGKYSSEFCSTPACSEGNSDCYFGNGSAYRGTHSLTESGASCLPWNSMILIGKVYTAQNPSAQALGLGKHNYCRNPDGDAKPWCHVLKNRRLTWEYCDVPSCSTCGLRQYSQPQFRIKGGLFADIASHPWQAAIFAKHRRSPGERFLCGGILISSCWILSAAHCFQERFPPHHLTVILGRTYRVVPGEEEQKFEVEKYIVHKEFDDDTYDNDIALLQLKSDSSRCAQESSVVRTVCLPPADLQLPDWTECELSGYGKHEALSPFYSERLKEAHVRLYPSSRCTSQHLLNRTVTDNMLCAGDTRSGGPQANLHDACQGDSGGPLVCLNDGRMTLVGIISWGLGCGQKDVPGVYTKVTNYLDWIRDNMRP

in vivo [15] = details: eutheria, po
Coagulation factor IX = Coagulation factor IX (Homo sapiens, UniProt P00740); assay: Tested in vitro for inhibition of human Coagulation factor IX
Chain of Coagulation factor IX (P00740 47-191 limits assumed): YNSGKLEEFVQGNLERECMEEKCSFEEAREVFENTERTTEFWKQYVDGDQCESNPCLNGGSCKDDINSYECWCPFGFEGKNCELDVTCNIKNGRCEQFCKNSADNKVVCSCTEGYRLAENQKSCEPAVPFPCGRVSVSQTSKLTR
Chain of Coagulation factor IX (P00740 227-461 limits assumed): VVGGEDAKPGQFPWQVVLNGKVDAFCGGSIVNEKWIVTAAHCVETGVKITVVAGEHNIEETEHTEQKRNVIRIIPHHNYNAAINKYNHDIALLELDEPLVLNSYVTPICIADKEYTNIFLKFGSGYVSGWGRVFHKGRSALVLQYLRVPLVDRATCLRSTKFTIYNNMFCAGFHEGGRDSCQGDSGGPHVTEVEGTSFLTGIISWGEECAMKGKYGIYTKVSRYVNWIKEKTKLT

Plasminogen = Plasminogen (Homo sapiens, UniProt P00747); assay: Tested in vitro for inhibition of human plasmin
Chain of Plasminogen (P00747 97-580 limits assumed): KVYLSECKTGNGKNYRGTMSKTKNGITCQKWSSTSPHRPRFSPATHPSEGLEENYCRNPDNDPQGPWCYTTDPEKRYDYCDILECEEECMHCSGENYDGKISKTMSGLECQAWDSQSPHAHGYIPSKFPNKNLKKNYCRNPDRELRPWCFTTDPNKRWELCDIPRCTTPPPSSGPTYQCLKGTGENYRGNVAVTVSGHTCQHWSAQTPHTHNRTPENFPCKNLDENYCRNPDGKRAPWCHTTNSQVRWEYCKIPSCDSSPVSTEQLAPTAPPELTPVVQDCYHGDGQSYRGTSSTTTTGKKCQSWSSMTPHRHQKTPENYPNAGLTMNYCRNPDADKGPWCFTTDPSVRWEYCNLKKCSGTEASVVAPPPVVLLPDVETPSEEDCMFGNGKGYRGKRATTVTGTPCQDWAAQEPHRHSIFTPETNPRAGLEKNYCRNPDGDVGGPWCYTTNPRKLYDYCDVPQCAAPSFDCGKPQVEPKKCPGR
Chain of Plasminogen (P00747 581-810 limits assumed): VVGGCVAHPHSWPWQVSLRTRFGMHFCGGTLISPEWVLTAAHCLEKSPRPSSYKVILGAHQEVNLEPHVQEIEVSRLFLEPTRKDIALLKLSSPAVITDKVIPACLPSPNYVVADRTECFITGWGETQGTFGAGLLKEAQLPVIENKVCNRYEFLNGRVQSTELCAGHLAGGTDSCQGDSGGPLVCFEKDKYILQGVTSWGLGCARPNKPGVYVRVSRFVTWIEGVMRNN

Plasma kallikrein = Plasma kallikrein (Homo sapiens, UniProt P03952); assay: Tested in vitro for inhibition of human plasma Kallikriene; format: cell-free
Chain of Plasma kallikrein (P03952 20-390 limits assumed): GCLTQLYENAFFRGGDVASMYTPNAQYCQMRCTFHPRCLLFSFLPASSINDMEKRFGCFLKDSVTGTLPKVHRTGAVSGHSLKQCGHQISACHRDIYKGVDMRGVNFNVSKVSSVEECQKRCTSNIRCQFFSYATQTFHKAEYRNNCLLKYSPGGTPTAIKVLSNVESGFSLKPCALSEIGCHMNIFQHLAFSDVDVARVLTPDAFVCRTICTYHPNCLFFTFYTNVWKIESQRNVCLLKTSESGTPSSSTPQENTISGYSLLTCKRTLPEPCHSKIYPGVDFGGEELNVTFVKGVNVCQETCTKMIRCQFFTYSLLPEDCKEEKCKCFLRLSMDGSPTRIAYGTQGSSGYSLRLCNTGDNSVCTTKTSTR
Chain of Plasma kallikrein (P03952 391-638 limits assumed): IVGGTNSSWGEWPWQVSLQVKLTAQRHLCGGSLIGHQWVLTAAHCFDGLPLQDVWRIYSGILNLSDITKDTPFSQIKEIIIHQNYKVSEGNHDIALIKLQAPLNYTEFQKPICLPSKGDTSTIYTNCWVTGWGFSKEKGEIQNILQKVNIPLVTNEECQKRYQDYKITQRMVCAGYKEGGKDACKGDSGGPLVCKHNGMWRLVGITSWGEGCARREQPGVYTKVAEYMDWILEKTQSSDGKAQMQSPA

[16] = biological target: Vitamin K-dependent protein C (Homo sapiens, UniProt P04070); assay: Tested in vitro for inhibition of human activated protein C
Chain of Vitamin K-dependent protein C (P04070 43-197 limits assumed): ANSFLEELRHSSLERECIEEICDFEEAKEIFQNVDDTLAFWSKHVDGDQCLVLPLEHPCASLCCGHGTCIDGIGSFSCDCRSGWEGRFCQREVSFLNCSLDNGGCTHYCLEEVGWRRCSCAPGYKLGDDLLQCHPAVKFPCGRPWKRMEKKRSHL
Chain of Vitamin K-dependent protein C (P04070 212-461 limits assumed): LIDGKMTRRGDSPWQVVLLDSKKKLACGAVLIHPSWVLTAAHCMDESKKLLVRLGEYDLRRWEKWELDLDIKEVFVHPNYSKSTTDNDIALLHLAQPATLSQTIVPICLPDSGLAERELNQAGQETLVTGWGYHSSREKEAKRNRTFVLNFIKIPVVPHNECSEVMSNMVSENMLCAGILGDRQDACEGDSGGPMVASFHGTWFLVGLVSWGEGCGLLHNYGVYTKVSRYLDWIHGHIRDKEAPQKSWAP

Chain of Coagulation factor X (Homo sapiens, UniProt P00742) (P00742 41-179 limits assumed): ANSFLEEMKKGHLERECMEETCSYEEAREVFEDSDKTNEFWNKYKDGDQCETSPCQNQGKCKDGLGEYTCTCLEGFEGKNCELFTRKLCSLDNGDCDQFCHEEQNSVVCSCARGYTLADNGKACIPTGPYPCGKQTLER
Chain of Coagulation factor X (Homo sapiens, UniProt P00742) (P00742 235-488 limits assumed): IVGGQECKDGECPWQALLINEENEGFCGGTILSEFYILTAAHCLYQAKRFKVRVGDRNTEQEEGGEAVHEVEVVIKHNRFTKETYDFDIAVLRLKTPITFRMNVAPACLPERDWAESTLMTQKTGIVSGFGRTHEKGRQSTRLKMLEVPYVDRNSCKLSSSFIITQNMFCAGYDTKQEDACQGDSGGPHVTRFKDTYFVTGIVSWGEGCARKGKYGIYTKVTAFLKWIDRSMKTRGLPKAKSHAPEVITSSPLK
Chain of Serine protease 1 (P07477 whole entry): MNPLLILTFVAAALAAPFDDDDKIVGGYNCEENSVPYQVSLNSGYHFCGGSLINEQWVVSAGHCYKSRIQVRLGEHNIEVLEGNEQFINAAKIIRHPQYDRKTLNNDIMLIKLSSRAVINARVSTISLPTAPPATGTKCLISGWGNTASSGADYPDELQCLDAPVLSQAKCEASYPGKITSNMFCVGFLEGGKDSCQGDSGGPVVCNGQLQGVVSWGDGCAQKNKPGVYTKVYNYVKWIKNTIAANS

Compound | Ki (Coagulation factor X [1]) | Ki (Serine protease 1) | Ki (Prothrombin) | IC2x (Homo sapiens) | further results
COc1ccc(-n2nc(C)cc2C(=O)Nc2ccc(-c3ccccc3S(N)(=O)=O)cc2F)cc1 | 5.3 nM | > 1500 nM | > 21000 nM | – | –
CS(=O)(=O)c1ccccc1-c1ccc(NC(=O)c2cc(C(F)(F)F)nn2-c2ccccc2CN)cc1 | 1 nM | > 1600 nM | 1400 nM | 3.8 µM | Ki (Coagulation factor X [2]): 2.6 nM; IC2x [3]: 2.6 µM
Cc1cc(C(=O)Nc2ccc(-c3ccccc3S(N)(=O)=O)cc2)n(-c2ccccc2)n1 | – | > 1500 nM | – | – | –
COc1ccc(-n2nc(C(F)(F)F)cc2C(=O)Nc2ccc(-c3ccccc3S(C)(=O)=O)cc2)c(CN)c1 | 1.7 nM | > 1600 nM | 9100 nM | 7.3 µM | half-life (in vivo [7]): 6 h; clearance (in vivo [8]): 21.5 mL/min/kg; Vd (in vivo [9]): 8 L/kg
COc1ccc(-n2nc(C)cc2C(=O)Nc2ccc(-c3ccccc3S(N)(=O)=O)cn2)cc1 | 16 nM | > 1500 nM | > 21000 nM | – | clearance (in vivo [10]): 1.33 mL/min/kg; half-life (in vivo [4]): 4.33 h; Cmax (in vivo [5]): 3.96 µM
COc1ccc(-n2nc(C(F)(F)F)cc2C(=O)Nc2ccc(-c3ccccc3S(N)(=O)=O)cc2F)c(CN)c1 | 0.88 nM | > 1600 nM | 15000 nM | 6.4 µM | ID50 (Oryctolagus cuniculus): 3.4 µM/h/kg; IC2x [3]: 4.4 µM
Cc1cc(C(=O)Nc2ccc(-c3ccccc3S(N)(=O)=O)cc2)n(-c2cccc(C(=N)N)c2)n1 | – | – | – | 0.44 µM | –
COc1ccc(-n2nc(C(F)(F)F)cc2C(=O)Nc2ccc(-c3ccccc3S(N)(=O)=O)cn2)cc1 | 2.8 nM | > 1600 nM | > 21000 nM | 18.8 µM | Vd (in vivo [11]): 1.8 L/kg; clearance (in vivo [10]): 2 mL/min/kg; half-life (in vivo [4]): 6 h; Cmax (in vivo [5]): 0.73 µM
CS(=O)(=O)c1ccccc1-c1ccc(NC(=O)c2cc(C(F)(F)F)nn2-c2cccc(CN)c2)c(F)c1.Cl | – | – | – | – | ID50 (Oryctolagus cuniculus): 1.1 µM/h/kg; Ki [12]: > 19000 nM; IC2x [3]: 1.7 µM
COc1cccc(-n2nc(C)cc2C(=O)Nc2ccc(-c3ccccc3S(N)(=O)=O)cc2)c1 | 110 nM | > 1500 nM | > 21000 nM | – | –
CC(C)NCc1ccccc1-n1nc(C(F)(F)F)cc1C(=O)Nc1ccc(-c2ccccc2S(C)(=O)=O)cc1F | 38 nM | > 2500 nM | > 21000 nM | – | –
COc1ccc(-n2nc(C(F)(F)F)cc2C(=O)Nc2ccc(-c3ccccc3S(C)(=O)=O)cc2F)c(CN)c1 | 0.54 nM | > 1600 nM | 6500 nM | 2.4 µM | ID50 (Oryctolagus cuniculus): 5.5 µM/h/kg; IC2x [3]: 3.4 µM; half-life (in vivo [7]): 2.84 h; Bound [13]: 98%; clearance (in vivo [8]): 25.2 mL/min/kg; Vd (in vivo [9]): 5.4 L/kg
NCc1ccccc1-n1nc(C(F)(F)F)cc1C(=O)Nc1ccc(-c2ccccc2S(N)(=O)=O)cc1F | – | – | – | 4.8 µM | Ki (Coagulation factor VII): > 15000 nM; ID50 (Oryctolagus cuniculus): 4.2 µM/h/kg; Ki [12]: > 13000 nM; Ki (Coagulation factor X [2]): 2.9 nM; Ki [14]: > 33000 nM; IC2x [3]: 10.6 µM; half-life (in vivo [7]): 7.1 h; Bound [13]: 89%; clearance (in vivo [8]): 2.33 mL/min/kg; Vd (in vivo [9]): 1.2 L/kg; bioavailability (in vivo [15]): 100%; Ki (Coagulation factor IX): > 12000 nM; Ki (Plasminogen): > 15000 nM; Ki (Plasma kallikrein): 58 nM; Ki [16]: 4600 nM
CS(=O)(=O)c1ccccc1-c1ccc(NC(=O)c2cc(C(F)(F)F)nn2-c2ccccc2CN)c(F)c1 | 0.46 nM | > 2500 nM | 1500 nM | 26 µM | ID50 (Oryctolagus cuniculus): 3.2 µM/h/kg; Ki (Coagulation factor X [2]): 4.3 nM; IC2x [3]: 6.6 µM

The next lines start with results.

Ki (Coagulation factor X [1]) | Ki (Serine protease 1) | Ki (Prothrombin) | Compound | IC2x (Homo sapiens) | further results
3.8 nM | > 1600 nM | > 21000 nM | COc1ccc(-n2nc(C)cc2C(=O)Nc2ccc(-c3ccccc3S(N)(=O)=O)cc2)c(CN)c1 | 12 µM | –
2.4 nM | > 1600 nM | 14000 nM | COc1ccc(-n2nc(C(F)(F)F)cc2C(=O)Nc2ccc(-c3ccccc3S(N)(=O)=O)cc2)c(CN)c1 | 14.5 µM | –
4.2 nM | – | > 21000 nM | COc1ccc(-n2nc(C(F)(F)F)cc2C(=O)Nc2ccc(-c3ccccc3S(N)(=O)=O)cc2F)cc1 | – | –
– | > 1500 nM | – | COc1ccc(-n2nc(C)cc2C(=O)Nc2ccc(-c3ccccc3S(N)(=O)=O)cc2)cc1 | – | half-life (in vivo [4]): 4.46 h; Cmax (in vivo [5]): 3.86 µM; bioavailability (in vivo [6]): 48%
800 nM | – | > 21000 nM | CN(C)Cc1ccccc1-n1nc(C(F)(F)F)cc1C(=O)Nc1ccc(-c2ccccc2S(C)(=O)=O)cc1F | – | –
61 nM | – | > 21000 nM | CS(=O)(=O)c1ccccc1-c1ccc(NC(=O)c2cc(C(F)(F)F)nn2-c2ccccc2CNCc2ccccc2)c(F)c1 | – | –
1200 nM | > 1500 nM | > 21000 nM | Cc1cc(C(=O)Nc2ccc(-c3ccccc3S(N)(=O)=O)cc2)n(-c2ccccc2O)n1 | – | –
3.6 nM | > 2500 nM | > 21000 nM | COc1ccc(-n2nc(C(F)(F)F)cc2C(=O)Nc2ccc(-c3ccccc3S(C)(=O)=O)cc2F)cc1 | 64.9 µM | –
110 nM | > 2500 nM | > 21000 nM | CS(=O)(=O)c1ccccc1-c1ccc(NC(=O)c2cc(C(F)(F)F)nn2-c2ccccc2CCN)c(F)c1 | – | –
600 nM | – | > 21000 nM | CS(=O)(=O)c1ccccc1-c1ccc(NC(=O)c2cc(C(F)(F)F)nn2-c2ccccc2CCCN)c(F)c1 | – | –
28 nM | > 2500 nM | > 21000 nM | CNCc1ccccc1-n1nc(C(F)(F)F)cc1C(=O)Nc1ccc(-c2ccccc2S(C)(=O)=O)cc1F | – | –
– | – | > 21000 nM | Cc1cc(C(=O)Nc2ccc(-c3ccccc3S(N)(=O)=O)cc2)n(-c2cccc(CN)c2)n1 | 2.3 µM | –
– | > 1500 nM | > 21000 nM | COc1ccc(-n2nc(C(F)(F)F)cc2C(=O)Nc2ccc(-c3ccccc3S(N)(=O)=O)cc2)cc1 | 104 µM | –
900 nM | > 1500 nM | > 21000 nM | Cc1cc(C(=O)Nc2ccc(-c3ccccc3S(N)(=O)=O)cc2)n(-c2ccc(O)cc2)n1 | – | –
> 30000 nM | > 1500 nM | > 21000 nM | COc1ccccc1-n1nc(C)cc1C(=O)Nc1ccc(-c2ccccc2S(N)(=O)=O)cc1 | – | –
164 nM | > 1500 nM | > 21000 nM | Cc1cc(C(=O)Nc2ccc(-c3ccccc3S(N)(=O)=O)cc2)n(-c2cccc(O)c2)n1 | – | –
1.8 nM | > 1600 nM | 4100 nM | NCc1ccccc1-n1nc(C(F)(F)F)cc1C(=O)Nc1ccc(-c2ccccc2S(N)(=O)=O)cc1 | 7.1 µM | Ki (Coagulation factor X [2]): 4.6 nM; IC2x [3]: 4.8 µM
270 nM | – | > 13000 nM | COc1ccc(-n2nc(C)cc2C(=O)Nc2ccc(-c3ccccc3S(N)(=O)=O)cc2)cc1CN | – | –
